One may read the inhibition as the share of the control response that was lost under treatment.

Assay [1] deals with T1, RBBP9 (Homo sapiens, UniProt O75884). To be noted: ~20,000 compound fluopol-ABPP screen ref 5; cited from earlier work.
A further assay relates to translation (ribosome). To be noted: in vitro ref 15; cited from earlier work.
For assay [2], the target named is T1, RBBP9. Description: reversibility of RBBP9 inhibition by gel filtration, FP-Rh labeling. To be noted: inhibitor 100 µM. It is filed as biochemical. Summed up:
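One half was reacted directly with FP-Rh. The other half was gel-filtered, then reacted with FP-Rh. Probe labelling was compared between the two halves.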
A general note: In gel filtration, larger molecules generally elute earlier.

A further assay deals with α2-adrenergic receptors. Conditions: cited from earlier work.
For assay [3], the system named is serine hydrolases of the mouse brain membrane proteome. It is filed as biochemical. To be noted: mouse brain membrane proteome doped with RBBP9, FP-Rh probe, up to 200 µM. The method in brief: (§1)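 Gel-based competitive ABPP. Two proteomes were used: the soluble fraction of RBBP9-transfected HEK 293T cells, and mouse brain membrane fraction doped with recombinant RBBP9. Each was preincubated 30 minutes with test compound (HEK: 20 and 200 µM; brain: a concentration series or 200 µM), then given FP-Rh (1 µM). Reactions were quenched after 10 minutes, run on SDS-PAGE and quantified by in-gel fluorescence scanning.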

Assay [4] concerns the target T1, RBBP9. Description: LC-MS/MS identification of site of covalent labeling on RBBP9. To be noted: trypsin digest, +138.00 Da modification.
Assay [5] has as its system serine hydrolases of the HEK 293T soluble proteome. Description: competitive ABPP with FP-Rh in RBBP9-transfected HEK 293T soluble proteome. It is filed as biochemical. Conditions: FP-Rh probe, 20 and 200 µM. The method in brief: as §1
The target of assay [6] is T1, RBBP9. In words: fluopol-ABPP screen for RBBP9 inhibition. Type of assay: biochemical. To be noted: read-out: percent inhibition of RBBP9 in fluopol-ABPP confirmation screen.
In assay [7] the target is T2, glutathione transferase omega 1 (GSTO1) (Homo sapiens, UniProt P78417).
T2 sequence (P78417 1-241): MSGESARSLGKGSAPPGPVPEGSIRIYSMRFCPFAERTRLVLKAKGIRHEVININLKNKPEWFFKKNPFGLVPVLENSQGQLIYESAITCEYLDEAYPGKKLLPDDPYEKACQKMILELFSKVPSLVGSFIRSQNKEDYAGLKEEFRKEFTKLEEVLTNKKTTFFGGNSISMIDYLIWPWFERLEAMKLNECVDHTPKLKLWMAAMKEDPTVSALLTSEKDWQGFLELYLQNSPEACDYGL
Description: PS-Rh labeling of GSTO1 in MDA-MB-231 proteome. It is filed as biochemical. Conditions: compounds 20 µM, PS-Rh 5 µM, 1 hour. Summed up:
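Gel-based competitive ABPP for thiol cross-reactivity. MDA-MB-231 proteome was treated with test compound (20 µM) and then labelled with the cysteine-reactive phenylsulfonate-rhodamine probe (5 µM, 1 hour). Labelled proteins were resolved on gel and read by fluorescence.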

The target of the next assay is purified RBBP9 (Homo sapiens, UniProt O75884). In words: gel-based competitive ABPP with purified RBBP9. Conditions: for RBBP9 inhibitory activity (in words): purified RBBP9, 20 µM. It is filed as biochemical.
Sequence of purified RBBP9 (O75884 whole entry): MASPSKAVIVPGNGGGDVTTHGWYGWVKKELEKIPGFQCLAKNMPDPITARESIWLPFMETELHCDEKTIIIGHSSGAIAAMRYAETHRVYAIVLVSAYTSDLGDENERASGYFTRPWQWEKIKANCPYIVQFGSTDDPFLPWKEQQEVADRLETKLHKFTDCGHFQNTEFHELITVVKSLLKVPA

T1 sequence (O75884 whole entry): as above

As to `CC[C@H]1CN2CCc3cc(OC)c(OC)cc3[C@@H]2C[C@@H]1C[C@H]1NCCc2cc(OC)c(OC)cc21` [1 (emetine), emetine], the “mode of RBBP9 inhibition” value on RBBP9 [1] is reported as “reversible inhibitor of RBBP9”. Moreover, in the assay with translation (ribosome), the inhibition of translation entry is “inhibit translation in vitro”. Besides, at RBBP9 [2], the “reversibility of blockade of FP-rhodamine RBBP9 labeling” value is reported as “reversible inhibitor”. For the same compound, the “antagonism of α2-adrenergic receptors” value in the assay on α2-adrenergic receptors is listed as “antagonize of α2-adrenergic receptors”.
`C/C(=N\OC(=O)c1ccc(Cl)cc1)c1nccs1` [Compound 2]: the “selectivity for RBBP9 over other hydrolases” value (shortened to “selectivity for RBBP9”) in assay [3] is given as “highly selective for RBBP9”. On RBBP9 [4], the “site of covalent adduct on RBBP9” value was “adduct only on the active site serine nucleophile (Ser75)”. Moreover, the “reversibility of blockade of FP-rhodamine RBBP9 labeling” value on RBBP9 [2] is “not reversed by gel filtration”.
On to `COc1ccc(C(=O)O/N=C(\C)c2nccs2)cc1` [Compound 3], for which, in [3], the “selectivity for RBBP9” value is reported as “highly selective for RBBP9”.
In the case of `CC1=CC(=NOC(=O)/C=C/c2ccccc2)C=C(C)C1=O` [Compound 4], the “selectivity for RBBP9” value in assay [5] was “less selective for RBBP9”. Besides, the inhibition at 7.94 µM on RBBP9 [6] is roughly 80%. Besides, the “inhibition of PS-Rh labeling of GSTO1” value in assay [7] is reported as “potently inhibited”.
`C/C(=N\OC(=O)c1ccc([N+](=O)[O-])cc1)c1nccs1` [Compound 12]: at purified RBBP9, the “RBBP9 inhibitory activity (in words)” value was “loss of RBBP9 inhibitory activity”.
Consider `C/C(=N\OC(=O)c1ccc(-c2ccccc2)cc1)c1nccs1` [Compound 13], for which the “RBBP9 inhibitory activity (in words)” value at purified RBBP9 is listed as “completely ablating all inhibitory activity”.
`C/C(=N\OC(=O)C1CCCCC1)c1nccs1` [Compound 18]: the “selectivity for RBBP9” value in assay [5] is “selective for RBBP9”; in assay [3], “did not inhibit any other hydrolases”. Besides, the “fold lower IC50 than hit compound 2” value on purified RBBP9 (recombinant RBBP9) was 3 fold.
`CC(=O)O/N=C(\C)c1nccs1` [Compound 19]: the “RBBP9 inhibitory activity (in words)” value at purified RBBP9 is “no detectable inhibitory activity”.
On to `C/C(=N\OC(=O)N1CCCCC1)c1nccs1` [Compound 20], for which the “RBBP9 inhibitory activity (in words)” value at purified RBBP9 is on record as “no inhibition of RBBP9”.
For the compound `COc1ccc(C(=O)ON=C2C=C(C)C(=O)C(C)=C2)cc1` [Compound 21], the “selectivity for RBBP9” value in assay [3] is recorded as “good selectivity for RBBP9”. Also, in assay [7], the “inhibition of PS-Rh labeling of GSTO1” value is reported as “no longer inhibited GSTO1”.
With `COc1ccc(C(=O)O/N=C2/C=C(C)C(=O)C=C2C)cc1` [Compound 22], the “RBBP9 inhibitory activity (in words)” value on purified RBBP9 was “loss of RBBP9 inhibitory activity”.
The same measure, in the same setting: then `COc1ccc(C(=O)ON=C2C(C)=CC(=O)C=C2C)cc1` [Compound 23], with “loss of RBBP9 inhibitory activity, an effect exacerbated”; and `C/C(=N\OC(=O)/C=C/c1ccccc1)c1nccs1` [Compound 24], with “significantly reduced activity against RBBP9”.

(Values after publication PMC2843764 (Bioorganic & medicinal chemistry letters, 2010).)
